The text below walks through data of ChEMBL document CHEMBL1122741, “Substituted 5,6-dihydrofuro[3,2-f]-1,2-benzisoxazole-6-carboxylic acids: high-ceiling diuretics with uricosuric activity” (J Med Chem, 1984).

SMILES strings stand for the structures. Active and inactive are the calls of the source. No cut-off for these calls is given here.

Series [1] has as its system Rattus norvegicus. Kind of series: ED2(natriuretic potency) is the oral dose(mg/kg) required to produce an excretion of 2 milliequivalents of Na+per kilogram during 0-4 hr in female rats (Highest dose tested was 100 mg/kg). Format: functional. In a few lines:
(§1)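 Female Sprague-Dawley rats, 175-225 g, on sucrose and water for 18 h, given 5 mg DOCA sc 2 h before dosing. Compound in 0.2% methylcellulose given by gavage at 2 mL/kg, then a 30 mL/kg load of 0.34% NaCl/0.69% KCl. Individual metabolism cages, urine collected 0-4 h for Na+, K+, Cl-. Two-stage two-dose screen at 2 rats/dose, then at least four doses at 4 rats/dose. ED2 taken from regression of Na+ excretion against log dose.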

For series [2], the system named is Mus musculus. The experiment in a line: ED6 (natriuretic potency) is the oral dose(mg/kg) required to produce an excretion of 6 milliequivalents of Na+per kilogram during 0-4 hr in male mice (Highest dose tested was 50 mg/kg); Inactive. Further details: dose 50 mg/kg. It counts as functional, organism-based. Summed up:
(§2)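 Male mice, 16-30 g, fed ad libitum beforehand. Compound in 0.2% hydroxypropylmethylcellulose given po at 10 mL/kg, then 0.9% saline po at 3% of body weight. Five mice pooled per metabolism cage, four cages per dose. Combined urine collected 0-4 h and assayed for Na+, K+, Cl-, uric acid as mequiv/kg per cage. ED6 from regression of Na+ against log dose.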

In series [3] the test system is Canis familiaris. The experiment in a line: ED5(natriuretic potency) is the oral dose(mg/kg) required to produce an excretion of 5 milliequivalents of Na+per kilogram during 0-6 hr in female dogs (Highest dose tested was 30 mg/kg); Inactive. It counts as functional, organism-based. Further details: dose 30 mg/kg. Conditions: Canis lupus familiaris. Summed up: (§3)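 Female dogs, conscious, one oral dose per dog per experiment. Urine collected and centrifuged; venous plasma drawn at each collection time. Samples assayed for Na+, K+, Cl-, urate and glucose by standard methods. Cumulative Na+ output expressed as mequiv/kg over 6 h, at least two dogs/dose. ED5 read from regression of Na+ excretion against log dose.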

Series [4] concerns Mus musculus. Kind of series: ED6 (natriuretic potency) is the oral dose(mg/kg) required to produce an excretion of 6 milliequivalents of Na+per kilogram during 0-4 hr in male mice (Highest dose tested was 50 mg/kg). Format: functional. In a few lines:
as §2

Series [5] concerns Canis familiaris. Kind of series: Na+ excretion mequiv/kg in 6 conscious female dogs administered perorally during 0-6 hr. It counts as ADME, organism-based, Canis lupus familiaris. Conditions: dog, in vivo, po. Summed up: (§4)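 Conscious female dogs dosed at 3 mg/kg po, except one reference at 10 mg/kg, one dose per dog. Urine collected to 6 h and centrifuged; heparinized venous plasma taken at each collection. Na+ and urate measured by standard methods, mean ± SEM over 0-6 h. Compared with vehicle by ANOVA/Duncan's test or unpaired t test.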

Series [6] relates to Mus musculus. Kind of series: Na+ excretion mequiv/kg in saline-loaded mice administered at a dose 250 […] perorally. It counts as ADME, organism-based. Conditions: in vivo, po. In a few lines:
(§5)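 Saline-loaded male mice, 16-30 g. Compound po in 0.2% hydroxypropylmethylcellulose at 10 mL/kg, vehicle alone for controls, followed by 0.9% saline po at 3% of body weight. Doses were 0.3-250 mg/kg po. Five mice per metabolism cage, four cages per dose, pooled urine collected for 4 h. Na+ reported as mean ± SEM mequiv/kg; ANOVA with Duncan's test or unpaired t test against control.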

The nature of series [7]: urate excreted in 4 Cebus monkey''s during 0-6 hr. Format: ADME. The note with it: in vivo. In a few lines:
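Male and female Cebus monkeys, 4-6 per group, fasted for 6 h after dosing, water ad libitum. 20 mg/kg in 0.2% hydroxypropylmethylcellulose at 1.0 mL/kg by nasogastric tube, then water load of 5% body weight. Urine collected in metabolism pans at 2, 6 and 24 h and assayed for uric acid. Urate in mg/kg over 0-6 h, mean ± SEM.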

The subject of series [8] is Mus musculus. The experiment in a line: Na+ excretion mequiv/kg in saline-loaded mice administered at a dose 50 […] perorally. Format: ADME, organism-based. The note with it: in vivo, po. In a few lines:
as §5

For series [9], the species on record is Canis familiaris. Kind of series: urate excreted in 6 female dogs during 0-6 hr. Format: ADME, organism-based, Canis lupus familiaris. Conditions: dog, in vivo. In a few lines: as §4
The test system of series [10] is Mus musculus. The experiment in a line: Na+ excretion mequiv/kg in saline-loaded mice administered at a dose 10 […] perorally. Format: ADME, organism-based. The note with it: in vivo, po. Summed up: as §5
Series [11] concerns Canis familiaris. Kind of series: ED5(natriuretic potency) is the oral dose(mg/kg) required to produce an excretion of 5 milliequivalents of Na+per kilogram during 0-6 hr in female dogs (Highest dose tested was 30 mg/kg). Format: functional, Canis lupus familiaris. In a few lines: as §3
The test system of series [12] is Rattus norvegicus. The experiment in a line: ED2(natriuretic potency) is the oral dose(mg/kg) required to produce an excretion of 2 milliequivalents of Na+per kilogram during 0-4 hr in female rats (Highest dose tested was 100 mg/kg); Inactive. Format: functional, organism-based. More on the design: dose 100 mg/kg. In a few lines:
as §1

As for `O=C(O)C1Cc2cc3c(-c4ccccc4Cl)noc3c(Cl)c2O1` (stereo not drawn), in the series with Rattus norvegicus [1], the ED2 stood at 22.5 mg/kg. Further, the ED6 result in the series on Mus musculus [2] is “inactive”.

Regarding `CCc1noc2c(Cl)c3c(cc12)CC(C(=O)O)O3` (stereo not drawn), the ED2 in the series with Rattus norvegicus [1] was 3.8 mg/kg. Further, the ED5 entry in the series with Canis familiaris [3] was “inactive”. Besides, the ED6 in the series with Mus musculus [4] worked out at 6.8 mg/kg.

In the case of `O=C(O)C1Cc2cc3c(-c4cccs4)noc3c(Cl)c2O1` (stereo not drawn), the ED2 in the series on Rattus norvegicus [1] is more than 100 mg/kg. For the same compound, the ED6 result in the series on Mus musculus [2] was “inactive”.

For the compound `O=C(O)COc1ccc(C(=O)c2cccs2)c(Cl)c1Cl`, the “Na+ excretion” value in the series with Canis familiaris [5] was found to be 1.54 m equiv kg-1; in the series with Mus musculus [6], 7.7 m equiv kg-1; in the series on Mus musculus [8], 6.3 m equiv kg-1; in the series with Mus musculus [10], 3.7 m equiv kg-1. Further, the Excretion is 11.81 mg/kg in series [7] and 0.8 mg/kg in the series listed under Canis familiaris [9].

With `O=C(O)C1Cc2cc3c(-c4ccccc4)noc3c(Cl)c2O1` (stereo not drawn), the ED2 with Rattus norvegicus [1] is 27.3 mg/kg. Further, in the series with Canis familiaris [11], the ED5 came out at 13.5 mg/kg. The ED6 in the series on Mus musculus [4] was 55 mg/kg.

As to `O=C(O)C1Cc2cc3c(-c4ccc(F)cc4)noc3c(Cl)c2O1` (stereo not drawn), the ED2 with Rattus norvegicus [1] is 7.3 mg/kg. In addition, the ED6 with Mus musculus [4] worked out at 66 mg/kg.

As to `COc1c2c(cc3c(-c4ccccc4F)noc13)CC(C(=O)O)O2` (stereo not drawn), in the series with Rattus norvegicus [1], the ED2 is 210 mg/kg. Further, in the series on Mus musculus [2], the ED6 result was “inactive”.

For the compound `O=C(O)C1Cc2cc3c(-c4ccccc4F)noc3cc2O1` (stereo not drawn), the ED6 in the series with Mus musculus [4] came to 100 mg/kg. The ED2 entry in the series on Rattus norvegicus [12] was “inactive”.

For `Cc1c2c(cc3c(-c4ccccc4F)noc13)CC(C(=O)O)O2` (stereo not drawn), the ED2 with Rattus norvegicus [1] is more than 100 mg/kg. For the same compound, in the series with Canis familiaris [11], the ED5 was found to be 0.79 mg/kg. Besides, the ED6 in the series with Mus musculus [4] worked out at 7.25 mg/kg.

With `Cc1ccccc1-c1noc2c(Cl)c3c(cc12)CC(C(=O)O)O3` (stereo not drawn), the ED2 in the series with Rattus norvegicus [1] is 14.3 mg/kg. Further, the ED6 in the series with Mus musculus [4] stood at 8.4 mg/kg.

Take `NC(=O)C1Cc2cc3c(-c4ccccc4F)noc3c(Cl)c2O1` (stereo not drawn): the ED6 in the series on Mus musculus [4] is 39 mg/kg. Moreover, the ED2 result in the series with Rattus norvegicus [12] was “inactive”.

Turning to `O=C(O)C1Cc2cc3c(-c4cccc(F)c4)noc3c(Cl)c2O1` (stereo not drawn), in the series with Rattus norvegicus [1], the ED2 was 63 mg/kg. Moreover, in the series on Mus musculus [2], the ED6 result is “inactive”.

As to `Cc1noc2c(Cl)c3c(cc12)CC(C(=O)O)O3` (stereo not drawn), the ED2 in the series on Rattus norvegicus [1] is 40 mg/kg. In the series on Mus musculus [2], the ED6 entry is “inactive”.
